Screens: PubChem BioAssay, several laboratories
M1 antagonist: blocks the rat M1 muscarinic receptor response to acetylcholine; P08482; CHO-M1 cells, Fluo-4 calcium, ACh EC80 antagonist mode; stronger effect = lower value; B-score at 10 µM; actives 3.4% (n = 64,000); AID 628;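 active means calcium fluorescence response, raw or row-and-column corrected B-score, differing from the plate sample mean either way at a set confidence level, mostly lower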
S1P1 ag pot: agonists and agonism potentiators of human S1P1 receptor; S1P1 CRE-bla cells, forskolin, beta-lactamase FRET, potentiator mode; S1P1 agonist co-added at EC20, 2 nM; 100% = saturating reference agonist, 0% = basal; activation, % at 9.5 µM; actives 0.57% (n = 56,000); AID 449;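 active means activation above a cutoff set at the mean activation of all tested compounds plus 3 SD, cut at about 54% in these data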;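 further: forskolin at 4 µM as EC80 and the EC20 agonist is SEW2871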
S1P3 ag: agonists of human S1P3 receptor; activation, % at 4.5 µM; S1P3 NFAT-BLA reporter cells, agonism, FRET ratio; relative to 1 µM S1P, basal subtracted; actives 0.1% (n = 60,000); Q99500;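 active means activation above the screen-wide mean plus 3 SD, cut at about 4.5% in these data, passing the limit was not always enough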
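Assay system: CHO cells stably expressing human S1P3, Gα16 and NFAT-β-lactamase reporter. Timing: overnight plating, 4 h compound 37 °C, 2 h substrate RT. Signal: β-lactamase FRET emission ratio 460/535 nm. Measure: percent activation versus median 1 µM S1P response, basal-subtracted, per plate. Repeats: primary screen single test, confirmation screen in triplicate.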
M1 agonist: M1 muscarinic receptor agonism. CHO-M1 cells, Fluo-4 calcium fluorescence, agonist mode; stronger effect = higher value. B-score at 10 µM. actives 3% (n = 64,000);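 active means fluorescence rise, raw or as B-score row- and column-corrected plate score, outside the 99.7% band of its plate's samples, either direction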
Jurkat viability: reduces viability or proliferation of Jurkat cells. AID 463. Jurkat E6.1 viability, ATP luminescence, 48 h. inhibition, % at 4 µM. actives 1.2% (n = 56,000);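 active means inhibition above the mean inhibition of all tested compounds plus 3 SD, cut at about 28% in these data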
JNK3 blocker: JNK3 (human) kinase inhibition. purified JNK3 kinase activity, HTS. P53779. inhibition, % at 8 µM. actives 0.61% (n = 60,000). AID 746; in the data active means inhibition above about 17%
Target sequence (P53779 whole entry, looked up): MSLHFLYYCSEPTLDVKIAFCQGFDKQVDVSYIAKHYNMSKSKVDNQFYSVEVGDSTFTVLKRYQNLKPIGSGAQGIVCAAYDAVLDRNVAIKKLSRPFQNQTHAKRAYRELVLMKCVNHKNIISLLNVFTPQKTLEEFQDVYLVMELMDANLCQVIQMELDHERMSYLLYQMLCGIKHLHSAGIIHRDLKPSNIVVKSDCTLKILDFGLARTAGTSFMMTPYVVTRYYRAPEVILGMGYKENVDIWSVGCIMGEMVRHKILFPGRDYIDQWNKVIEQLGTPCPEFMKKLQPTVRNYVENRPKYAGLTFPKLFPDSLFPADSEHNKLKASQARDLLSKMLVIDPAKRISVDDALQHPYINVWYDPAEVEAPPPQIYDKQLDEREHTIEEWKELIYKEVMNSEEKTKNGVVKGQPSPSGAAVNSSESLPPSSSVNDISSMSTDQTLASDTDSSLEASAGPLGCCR
M1 antag conf: confirmation of rat M1 muscarinic receptor antagonists | AID 677 | calcium response (max-min fluorescence) at 10 µM | CHO-M1 cells, Fluo-4 calcium, ACh EC80 antagonism; stronger effect = lower value | actives 43% (n = 1,700) | shares compounds with M1 antagonist;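 active means calcium response below the same-plate mean of wells given acetylcholine alone at its 80%-effect dose, minus 3 SD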
mGluR4 antag: mGluR4 (human) activity, M1 antagonist secondary assay | shares compounds with M1 antagonist | CHO-mGluR4 calcium flux, Fluo-4 fluorescence, glutamate EC80; stronger effect = lower value | fluorescence response (max-min) at 10 µM | actives 0.9% (n = 1,700) | AID 678;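 active means fluorescence response below the plate's average for near-maximal glutamate wells, less 3 SD of those wells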;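 further: raw unnormalized fluorescence span taken in the window right after glutamate addition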
Hits are given with their value; i = inactive; nt = not tested or not shown. In the library only some 7.4% were active in any assay of this set; here they are far more common.

SMILES | M1 antagonist | S1P1 ag pot | S1P3 ag | M1 agonist | Jurkat viability | JNK3 blocker | M1 antag conf | mGluR4 antag
Cc1ccccc1-n1nnnc1-c1ccccc1 | i | i | i | i | i | i | nt | nt
COc1ccc(-c2noc(CSc3nc(N)c(-c4ccccc4)c(=O)[nH]3)n2)cc1 | -3.4 | nt | i | i | i | i | i | i
CCOC(=O)Cc1nc2ccccc2[nH]1 | -4.1 | i | i | i | i | i | i | i
CCOc1ccc(CCNS(=O)(=O)c2cnc[nH]2)cc1OCC | i | i | i | i | i | i | nt | nt
Cc1cc(=O)[nH]c(=S)n1-c1ccccc1 | -1.24 | i | i | i | i | i | i | i
O=C(CCNC(=O)c1ccc(Br)o1)NCc1ccccn1 | -7.67 | i | i | i | i | i | i | 144
COCCn1cnnc1SCC(=O)Nc1ccccc1C(=O)Nc1ccc2c(c1)OCO2 | i | i | i | i | i | i | nt | nt
CCCCOc1ccccc1NC(=O)c1ccco1 | i | i | i | i | i | i | nt | nt
CC(C)(C)n1nnnc1C(c1cccnc1)N1CCN(C2CCCCC2)CC1 (stereo not drawn) | i | i | i | i | i | i | nt | nt
CC(=O)NC(C)C(=O)OCc1ccc(Cl)cc1Cl (stereo not drawn) | i | i | i | i | i | i | nt | nt
CCCn1c2ccccc2c2nc3ccccc3nc21 | i | i | i | i | i | i | nt | nt
C=C1Cn2c(nnc2-c2ccc(Cl)cc2)S1 | i | i | i | i | i | i | nt | nt
CN(C)c1nc2n(c(=S)n1)CCS2 | i | i | i | i | nt | i | nt | nt
N=c1n(CCN2CCCCC2)c2ccccc2n1CC(O)c1cccc(Br)c1 (stereo not drawn) | -4.1 | i | i | i | i | i | i | i
COc1cccc2[nH]c3c(N4CCCCC4)ncnc3c12 | i | i | i | i | i | i | nt | nt
Cc1cc(N2CCCN(C)CC2)nc2cc(Cl)ccc12 | -3.71 | i | i | i | i | i | 378 | i
Cc1ccc(-c2nnc3n2N=C(c2ccc(Br)cc2)CS3)cc1 | i | i | i | i | i | i | nt | nt
S=c1[nH]nc(Cc2ccccc2)n1Cc1ccco1 | -13.1 | i | i | i | i | i | 51.7 | i
O=C(CN1CCN(C(c2ccccc2)c2ccccc2)CC1)N1CCOCC1 | -19 | i | i | i | i | i | 179 | i
O=C(OCCN1C(=O)c2ccccc2C1=O)c1cccc(OC(F)F)c1 | i | i | i | i | i | i | nt | nt
CCOC(=O)Cc1nnc2c(Nc3ccc(C)cc3)nc3nonc3n12 | i | i | i | i | i | i | nt | nt
CCOC(=O)C1=C(C)NC2=C(C(=O)CCC2)C1c1ccc(N(C)C)cc1 (stereo not drawn) | -4.32 | i | i | i | i | i | 350 | i
CCOC(=O)N1CCN(C(=O)c2csc3c2CCCCC3)CC1 | i | i | i | i | i | i | nt | nt
CC(C)CC(C(=O)Nc1ccc2c(c1)OCCO2)N1C(=O)c2ccccc2C1=O (stereo not drawn) | i | i | i | i | i | i | nt | nt
CCN(CC)C(=O)CSc1nnc(-c2ccccn2)n1-c1ccc(C)c(C)c1 | i | i | i | i | i | i | nt | nt
SMILES | M1 antagonist | S1P1 ag pot | S1P3 ag | M1 agonist | Jurkat viability | JNK3 blocker | M1 antag conf | mGluR4 antag
O=S(=O)(c1ccc(Cl)c(C(F)(F)F)c1)N1CCN(CC(O)COCC2CCCO2)CC1 (stereo not drawn) | i | i | i | i | i | i | nt | nt
NCCCCCc1nnc(SC/C=C/c2ccccc2)o1 | -3.56 | i | i | i | i | i | 450 | i
CCC1(C)Cc2ccccc2-c2nc3n(c(=O)c21)CCCCC3 (stereo not drawn) | -4 | nt | nt | i | nt | nt | 420 | i
CC(=O)Nc1ccc(S(=O)(=O)N2CCN(C34CC5CC(CC(C5)C3)C4)CC2)cc1 | -3.06 | i | i | i | i | i | i | i
Cc1cc(Br)c(S(=O)(=O)n2nnc3ccccc32)cc1C | -12 | i | i | i | i | i | i | i
CCCCc1cc(=O)oc2c(CN3CCCC3)c(O)ccc12 | -2.3 | i | i | i | nt | i | i | i
O=C(Nc1ccc2c(c1)OCO2)c1noc2c1CCCCC2 | -4 | i | i | i | i | i | 387 | i
O=c1c2c3c(sc2nc2n1CCCCC2)CCCCC3 | -3.07 | i | i | i | i | i | 273 | i
Cc1ccc2c(c1)N(CCC(=O)NC1CC1)C(=O)C(C)O2 (stereo not drawn) | -4 | i | i | i | i | i | i | i
COc1cccc(-c2n[nH]c(=S)n2Cc2ccco2)c1OC | i | i | i | i | i | i | nt | nt
CCOC(=O)C1=C(C)NC(=O)NC1c1ccc(N(CC)CC)cc1 (stereo not drawn) | -3.1 | i | i | i | i | i | 391 | i
CC(C)Oc1ccc(CSc2nnc3n(C)c(=O)c4c5c(sc4n23)CCCC5)cc1 | i | i | i | i | i | i | nt | nt
OC(C#CCN1CCCC1)c1ccccc1 (stereo not drawn) | -3 | i | i | i | i | i | i | i
CCCCn1c(=N)n(CC(O)COc2ccc(C)cc2)c2ccccc21 (stereo not drawn) | i | i | i | i | i | i | nt | nt
COc1cc2nc(N3CCNCC3)nc(N)c2cc1OC | -1.4 | i | i | i | i | i | i | i
CCN(CC)c1ccc(C2C(C(=O)OC)=C(C)NC(C)=C2C(=O)OC)cc1 | -2.7 | i | i | i | i | i | 209 | i
CCC1(C)Cc2ccccc2-c2nc(NCCO)n(-c3ccccc3)c(=O)c21 (stereo not drawn) | i | i | i | i | nt | i | nt | nt
Cc1ccc(OCCSc2nnc(NC(=O)c3ccco3)s2)cc1 | -3.6 | i | i | i | i | i | i | i
COCCN(C(=O)COc1ccccc1)c1nnc(-c2cccnc2)s1 | -2.7 | i | i | i | i | i | i | i
CC1CCCCN1CCn1cnc2c([nH]c3ccccc32)c1=O (stereo not drawn) | -6.9 | i | i | i | i | i | 355 | i
CCOc1ccc(Nc2nc(Cc3nnc(SCC(N)=O)o3)cs2)cc1 | -1.69 | nt | nt | i | nt | nt | i | i
COc1cc(-c2cc(C(=O)N3CCN(c4ccccn4)CC3)c3ccccc3n2)cc(OC)c1OC | -3.8 | i | i | i | i | i | i | i
O=C(CSc1nnc(COc2ccc3c(c2)CCCC3)o1)Nc1ccc(F)cc1 | i | i | i | i | i | i | nt | nt
CCOc1ccc2nc(SCC(=O)NCc3ccco3)sc2c1 | i | i | i | i | i | i | nt | nt
